From PubChem
DNA FID counter: displaces DNA intercalator in HCV helicase counter-screen | inhibition, % at 7.9 µM | actives 0.17% (n = 290,000) | DNA fluorescent intercalator displacement, fluorescence; in the data active means inhibition above about 37%;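 further: 0% = vehicle and 100% = reference compound; higher means more ethidium bromide displaced from hairpin DNA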
HCV core dimer: blocks dimerization of HCV core protein | TR-FRET GST/Flag-core106 dimerization, 1536-well | inhibition, % at 5 µM | actives 0.33% (n = 300,000) | AID 1899;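 active means inhibition above the mean of all tested compounds plus 3 SD, set per screening campaign, cut at about 45% in these data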
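Assay system: tagged HCV core106 pair (GST and Flag); medium: KF-containing HEPES buffer, pH 7.45, DTT, CHAPS, BSA; also added: Eu donor and XL665 acceptor anti-tag antibodies; dosing: 5 µM single dose; timing: compound-protein-antibody incubation 4 h at 22.5 °C; signal: TR-FRET 671 and 617 nm emission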
NS3 helicase inh: inhibitors of Hepatitis C virus NS3 helicase. inhibition, % at 10.9 µM. NS3 helicase DNA unwinding, Cy5 molecular beacon fluorescence. actives 0.56% (n = 290,000);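 active means inhibition above the mean of all tested compounds plus 3 SD, set per campaign, cut at about 35% in these data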;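 further: 0% = DMSO wells and 100% = thioflavine S control wells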
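Compound dosing – single dose, 10.9 µM nominal final, DMSO 0.8% final · System – NS3 helicase fragment of HCV · Buffer or medium – MOPS pH 6.5, MgCl2, DTT, Tween20, BSA · Signal – Cy5 beacon fluorescence read at start and 1 h · Also added – annealed dual-labelled DNA beacon duplex, ATP-started · Schedule – 1 h at 25 °C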
eIF4H inh: inhibitors of RNA binding by human eIF4H; Q15056; eIF4H fluorescence polarization binding assay; inhibition, % at 35 µM; actives 0.94% (n = 290,000);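 further: calls also rest on retests at 20 µM and on dose response follow-up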
PABP FP inh: blocks human PABP binding to poly(A) RNA | P11940 | fluorescence polarization | inhibition, % at 35 µM | actives 1% (n = 290,000);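 further: calls also rest on retests at 20 µM and on dose response follow-up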
Target sequence (P11940 whole entry, looked up): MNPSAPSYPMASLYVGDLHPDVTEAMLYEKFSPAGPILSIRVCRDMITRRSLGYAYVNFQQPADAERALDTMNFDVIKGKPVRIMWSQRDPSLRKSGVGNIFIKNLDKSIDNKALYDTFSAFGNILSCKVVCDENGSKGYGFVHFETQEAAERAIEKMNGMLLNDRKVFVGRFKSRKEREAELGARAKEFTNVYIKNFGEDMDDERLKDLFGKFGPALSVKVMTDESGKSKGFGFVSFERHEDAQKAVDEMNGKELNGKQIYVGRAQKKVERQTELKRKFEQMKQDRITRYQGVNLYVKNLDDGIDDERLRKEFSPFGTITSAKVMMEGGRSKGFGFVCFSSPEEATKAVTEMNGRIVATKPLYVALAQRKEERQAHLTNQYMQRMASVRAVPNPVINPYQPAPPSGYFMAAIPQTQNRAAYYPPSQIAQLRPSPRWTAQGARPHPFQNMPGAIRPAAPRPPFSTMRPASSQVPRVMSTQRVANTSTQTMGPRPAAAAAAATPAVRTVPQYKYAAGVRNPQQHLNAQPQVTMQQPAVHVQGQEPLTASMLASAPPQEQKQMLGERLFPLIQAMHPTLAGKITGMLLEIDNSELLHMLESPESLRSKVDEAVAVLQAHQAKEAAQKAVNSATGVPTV
MLLE-PAM2 inh: blocks PAM2 peptide binding to the PABP1 MLLE domain; P11940; GST-MLLE / FITC-PAM2 fluorescence polarization; inhibition, % at 20 µM; actives 0.36% (n = 360,000); AID 588489; in the data active means inhibition above about 35%, passing the limit was not always enough;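 further: plate controls were DMSO wells with GST-MLLE for no effect and wells lacking GST-MLLE protein for full effect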
The depositor's hits bear a star; u = inconclusive; x = no result shown; + = active, no number. A selection: hits, their analogues and other compounds. The true share with any hit is near 2%. Unless noted, how the calls were made is not given here.

SMILES | DNA FID counter | HCV core dimer | NS3 helicase inh | eIF4H inh | PABP FP inh | MLLE-PAM2 inh
COc1cc(Br)c(/C=C/c2ccc3cccc(O)c3n2)cc1OC | -8 | -5 | 14 | 23 | 11 | 0
C=CCn1c(=O)/c(=C\c2ccccn2)s/c1=C(/C#N)C(=O)NCC1CCCO1 (centres undefined) | -3 | -3 | 6 | u | 32 | -23
CCOC(=O)c1c(C)[nH]c(C2=NNC(=NC3CC3)SC2)c1C | -19 | -6 | -8 | -4 | -14 | 29
Cc1cc2cc(CN(CCN3CCOCC3)C(=O)Nc3ccccc3F)c(=O)[nH]c2cc1C | -5 | 0 | -1 | -11 | -16 | -6
CN(C)S(=O)(=O)c1cccc(NC(=S)NNC(=O)c2cc3ccccc3cc2O)c1 | x | x | x | x | x | 26
COCC(=O)Oc1cc(-c2ccc(C)cc2C)c(OC(=O)COC)c(-c2ccc(C)cc2C)c1 | x | x | x | x | x | 0
COC(=O)c1cc(=O)nc(NNC(C)=O)s1 | x | x | x | x | x | 15
N#C/C(=N\Nc1ccc(S(=O)(=O)N2CCCCCC2)cc1)C(N)=S | -22 | 10 | -16 | 0 | 4 | 42*
COc1ccc(SC[C@H](Cc2ccccc2)N2CC[C@@H](C)CCC2=O)cc1 | x | x | x | x | x | 6
COC(=O)C1=C(C(=O)OC)SC(=C2C(=S)C(C)(C)N(C(=O)C3CC3)c3ccccc32)S1 | -2 | 2 | 9 | -14 | 0 | 40*
CCc1nn(C)c2c(=O)c(=O)c2n(C)[nH]1 | 1 | -7 | 23 | 99* | 58* | 23
C=CCn1c(C)cc(-c2csc(N)n2)c1C | -1 | -1 | 4 | u | u | 28
COc1ccc(C(=O)NC(=S)NCc2cccnc2)cc1[N+](=O)[O-] | -2 | -1 | 4 | -5 | 7 | 38*
CCCc1cc(=O)[nH]c(SCC(=O)NCCN2C(=O)CSC2=O)n1 | x | x | x | x | x | 2
Cc1cccn2c(=O)c3cc(C(=O)N(C)C)n(C)c3nc12 | -4 | -8 | -1 | u | u | 53*
c1ccc(OCc2nnc3sc(C4COc5ccccc5O4)nn23)cc1 (centres undefined) | -13 | 51* | 12 | 38 | 0 | 7
CC(=O)c1c(C)cc(C)c(CSc2nc(C)cc(=O)[nH]2)c1C | -13 | 1 | 4 | -13 | -8 | 44*
COc1ccccc1OCC(=O)Nc1nnc(-c2ccco2)s1 | -20 | x | 5 | 96* | 60* | 10
COc1ccc(/C=C2\N=C(C)OC2=O)cc1OC(C)=O | -5 | x | 17 | 6 | -1 | 3
CCOC(=O)C(=O)N(C)c1c(CC)nc2c(OCc3ccccc3)cccn12 | x | x | x | x | x | -2
Nc1c(/C=C2/C=CC(=O)C(O)=C2)c(=O)nc2sc(CC(=O)N3CCCCC3)nn12 | -31 | -7 | 30 | 69* | 54* | -50
CCc1nc2oc3cc(OC)ccc3c(=O)c2c(=O)n1Cc1ccco1 | -17 | 12 | 6 | 52* | 71* | -67
O=C(Nc1ccc(Cl)c(Cl)c1)Nc1nnc(-c2ccncc2)s1 | -3 | 87* | 15 | 74* | 0.7* | -6
Nc1nc(N)c2ncn(C3C=CC(CO)C3)c2n1 (centres undefined) | x | x | x | x | x | -3
CC(/C=C/c1ccco1)=N/NC(=O)c1ccc(C)nc1 | -11 | -6 | 4 | 0 | -8 | -1
SMILES | DNA FID counter | HCV core dimer | NS3 helicase inh | eIF4H inh | PABP FP inh | MLLE-PAM2 inh
O=C1CC(c2ccccc2)Cc2nc(N3CCc4ccccc4C3)ncc21 (centres undefined) | -11 | 9 | -4 | -10 | -5 | 56*
COC(=O)c1nn(-c2ccc(OC)cc2)c(=O)cc1NN | -13 | 14 | 1 | + | 67 | -11
O=C(c1ccc2nccnc2c1)N1CCCC(N2CCN(c3ccc(F)cc3)CC2)C1 (centres undefined) | -9 | -3 | 2 | -1 | 4 | 14
COC(=O)C[C@H]1C[C@H]2c3cc(NC(=O)C4CCC4)ccc3O[C@H]2[C@H](CO)O1 | x | x | x | x | x | -2
O=C(Nc1cc(S(=O)(=O)Nc2ccc(Cl)cc2)ccc1N1CCCCC1)c1ccc(F)cc1Cl | -12 | 33 | 5 | 8 | 11 | 43*
CCOCC(=O)Nc1nnc(COc2ccc(Cl)cc2)s1 | -8 | 1 | 2 | 4 | -6 | 37*
OCCN1CCN(c2nc(-c3ccccc3)nc3c2oc2ccccc23)CC1 | 43* | -9 | -58 | -7 | 1 | -7
CCOc1ccc(Nc2nc(Cc3nnc(SCC(=O)O)o3)cs2)cc1 | -42 | -1 | 32 | 48* | 62 | -54
N#C/C(=C\c1ccc([N+](=O)[O-])o1)C(=O)Nc1ccc(F)cc1 | -16 | 35 | 43* | 45 | 44 | -54
CC1(C(=O)NS(=O)(=O)c2cccs2)CCN1C(=O)CC1CCCC1 (centres undefined) | x | x | x | x | x | 7
COc1ccc(C2C3=C(CC(C)(C)CC3=O)Nc3c2c(=O)n(C)c(=O)n3C)cc1OC (centres undefined) | -17 | 5 | 15 | + | 69 | 3
CC(C)Cc1ccc(C(C)C(N)=NCCc2ccccc2)cc1 (centres undefined) | 39* | x | -58 | -6 | 8 | -3
O=C(Nc1nc(-c2ccco2)c(-c2ccco2)s1)c1cnccn1 | x | 69* | x | x | x | x
CN(C(=O)COC(=O)c1ccc2c(c1)OCCO2)C1CCCCC1 | x | x | x | x | x | -4
Nc1ccn(C2OC(CCl)C(O)C2O)c(=O)n1 (centres undefined) | x | x | x | x | x | 3
CC(=O)COc1ccc2c(c1C)O/C(=C\c1ccco1)C2=O | -18 | 9 | 31 | 23 | 14 | -4
